Source: ChEMBL document CHEMBL1268908, “Design, synthesis, radiolabeling, and in vivo evaluation of carbon-11 labeled N-[2-[4-(3-cyanopyridin-2-yl)piperazin-1-yl]ethyl]-3-methoxybenzamide, a potential positron emission tomography tracer for the dopamine D(4) receptors” (J Med Chem, 2010)

What was measured:
Format in all cases: ADME, organism-based, Macaca mulatta
[1] = Biodistribution in rhesus monkey cingulate cortex at 150.3 MBq, iv after 0.25 mins; conditions: in vivo, 15 s
Method in brief: (§1)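 Male rhesus monkey under ketamine (10 mg/kg im) with head fixation. After a 20 min 68Ge-68Ga transmission scan, the [11C]-labelled tracer in saline (pH 7.4) was injected iv, at 2.9 TBq/μmol specific radioactivity at injection. A dynamic 3D PET scan followed over 90 min (6×0.5, 7×1, 20×2, 8×5 min frames). Regions were defined on T1-weighted 1.5 T MRI, and uptake is given as %ID/mL.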

Hippocampus [2] = experiment: Biodistribution in rhesus monkey hippocampus at 150.3 MBq, iv after 1.25 mins; conditions: in vivo, 75 s
Method in brief: (§2)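 Single male rhesus monkey anesthetized with ketamine 10 mg/kg im, head fixed. Attenuation correction by 20 min 68Ge-68Ga transmission scan. [11C]-tracer in saline (pH 7.4) given iv, specific radioactivity 2.9 TBq/μmol at injection. Dynamic 3D PET emission scan over 90 min in frames of 0.5 to 5 min. MRI T1 images used to define VOIs. Uptake expressed as […].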

[3] = Biodistribution in rhesus monkey entorhinal cortex at 150.3 MBq, iv after 1.75 mins; conditions: in vivo, 105 s; method in brief: as §2
[4] = Biodistribution in rhesus monkey cingulate cortex at 150.3 MBq, iv after 3.5 mins; conditions: in vivo; method in brief: as §1
[5] = Biodistribution in rhesus monkey occipital lobe at 150.3 MBq, iv after 3.5 mins; conditions: in vivo
Method in brief: (§3)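 Male rhesus monkey under ketamine 10 mg/kg im, head fixed; 20 min 68Ge-68Ga transmission scan, then 90 min dynamic 3D PET (6×0.5, 7×1, 20×2, 8×5 min frames) after iv [11C]-labelled tracer in saline, specific radioactivity about 2.9 TBq/μmol at injection. Regions defined on T1-weighted MRI; uptake expressed as % injected dose per mL.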

[6] = Biodistribution in rhesus monkey retina at 150.3 MBq, iv after 3.5 mins; conditions: in vivo
Hippocampus [7] = experiment: Biodistribution in rhesus monkey hippocampus at 150.3 MBq, iv after 4.5 mins; conditions: in vivo, 0.075 h; method in brief: as §3
[8] = Biodistribution in rhesus monkey cingulate cortex at 150.3 MBq, iv after 4.5 mins; conditions: in vivo, 0.075 h; method in brief: as §1
[9] = Biodistribution in rhesus monkey cerebellum at 150.3 MBq, iv after 4.5 mins; conditions: in vivo, 0.075 h; method in brief: as §1
[10] = Biodistribution in rhesus monkey occipital lobe at 150.3 MBq, iv after 4.5 mins; conditions: in vivo, 0.075 h; method in brief: as §3
Hippocampus [11] = experiment: Biodistribution in rhesus monkey hippocampus at 150.3 MBq, iv after 5.5 mins; conditions: in vivo; method in brief: as §3
Striatum [12] = experiment: Biodistribution in rhesus monkey striatum at 150.3 MBq, iv after 5.5 mins; conditions: in vivo
[13] = Biodistribution in rhesus monkey occipital lobe at 150.3 MBq, iv after 5.5 mins; conditions: in vivo
Striatum [14] = experiment: Biodistribution in rhesus monkey striatum at 150.3 MBq, iv after 7.5 mins; conditions: in vivo, 0.125 h
Hippocampus [15] = experiment: Biodistribution in rhesus monkey hippocampus at 150.3 MBq, iv after 9.5 mins; conditions: in vivo; method in brief: as §3
Hippocampus [16] = experiment: Biodistribution in rhesus monkey hippocampus at 150.3 MBq, iv after 11 mins; conditions: in vivo; method in brief: as §2
Striatum [17] = experiment: Biodistribution in rhesus monkey striatum at 150.3 MBq, iv after 11 mins; conditions: in vivo
[18] = Biodistribution in rhesus monkey cingulate cortex at 150.3 MBq, iv after 13 mins; conditions: in vivo; method in brief: as §1
[19] = Biodistribution in rhesus monkey retina at 150.3 MBq, iv after 15 mins; conditions: in vivo, 0.25 h
Hippocampus [20] = experiment: Biodistribution in rhesus monkey hippocampus […], iv after 17 mins; conditions: in vivo, in the assay text read “150.3 MBq” for “170.3 MBq”; method in brief: as §3
[21] = Biodistribution in rhesus monkey cingulate cortex at 150.3 MBq, iv after 19 mins; conditions: in vivo; method in brief: as §1
Striatum [22] = experiment: Biodistribution in rhesus monkey striatum at 150.3 MBq, iv after 19 mins; conditions: in vivo
[23] = Biodistribution in rhesus monkey entorhinal cortex at 150.3 MBq, iv after 21 mins; conditions: in vivo, 0.35 h; method in brief: as §2
[24] = Biodistribution in rhesus monkey entorhinal cortex at 150.3 MBq, iv after 25 mins; conditions: in vivo; method in brief: as §2
[25] = Biodistribution in rhesus monkey entorhinal cortex at 150.3 MBq, iv after 27 mins; conditions: in vivo, 0.45 h; method in brief: as §2
Hippocampus [26] = experiment: Biodistribution in rhesus monkey hippocampus at 150.3 MBq, iv after 29 mins; conditions: in vivo; method in brief: as §3
[27] = Biodistribution in rhesus monkey cerebellum at 150.3 MBq, iv after 31 mins; conditions: in vivo; method in brief: as §1
Striatum [28] = experiment: Biodistribution in rhesus monkey striatum at 150.3 MBq, iv after 33 mins; conditions: in vivo, 0.55 h
[29] = Biodistribution in rhesus monkey cerebellum at 150.3 MBq, iv after 35 mins; conditions: in vivo; method in brief: as §1
Striatum [30] = experiment: Biodistribution in rhesus monkey striatum at 150.3 MBq, iv after 37 mins; conditions: in vivo
Striatum [31] = experiment: Biodistribution in rhesus monkey striatum at 150.3 MBq, iv after 39 mins; conditions: in vivo, 0.65 h
[32] = Biodistribution in rhesus monkey occipital lobe at 150.3 MBq, iv after 43 mins; conditions: in vivo
Method in brief: (§4)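 A male rhesus monkey was anaesthetised with ketamine 10 mg/kg im and placed in a head fixation device. A 20 min 68Ge-68Ga transmission scan was run for attenuation correction. Radiotracer in saline (pH 7.4) was given iv, about 52 pmol (18 ng), at 2.9 TBq/μmol at injection. A dynamic 3D PET scan followed for 90 min. Regional VOIs were defined on a T1-weighted MRI, with uptake expressed as %ID/mL.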

[33] = Biodistribution in rhesus monkey entorhinal cortex at 150.3 MBq, iv after 45 mins; conditions: in vivo, 0.75 h; method in brief: as §2
Hippocampus [34] = experiment: Biodistribution in rhesus monkey hippocampus at 150.3 MBq, iv after 49 mins; conditions: in vivo; method in brief: as §3
[35] = Biodistribution in rhesus monkey cingulate cortex at 150.3 MBq, iv after 49 mins; conditions: in vivo; method in brief: as §2
[36] = Biodistribution in rhesus monkey entorhinal cortex at 150.3 MBq, iv after 49 mins; conditions: in vivo; method in brief: as §2
[37] = Biodistribution in rhesus monkey occipital lobe at 150.3 MBq, iv after 49 mins; conditions: in vivo; method in brief: as §4
Hippocampus [38] = experiment: Biodistribution in rhesus monkey hippocampus at 150.3 MBq, iv after 57.5 mins; conditions: in vivo; method in brief: as §3
[39] = Biodistribution in rhesus monkey retina at 150.3 MBq, iv after 62.5 mins; conditions: in vivo
[40] = Biodistribution in rhesus monkey cingulate cortex at 150.3 MBq, iv after 67.5 mins; conditions: in vivo, 1.125 h; method in brief: as §2
Hippocampus [41] = experiment: Biodistribution in rhesus monkey hippocampus at 150.3 MBq, iv after 87.5 mins; conditions: in vivo; method in brief: as §3
[42] = Biodistribution in rhesus monkey retina at 150.3 MBq, iv after 87.5 mins; conditions: in vivo
Hippocampus [43] = experiment: Biodistribution in rhesus monkey hippocampus at 150.3 MBq, iv after 2.75 mins; conditions: in vivo, 165 s; method in brief: as §2
[44] = Biodistribution in rhesus monkey retina at 150.3 MBq, iv after 52.5 mins; conditions: in vivo, 0.875 h

Work on [11CH3]Oc1cccc(C(=O)NCCN2CCN(c3ncccc3C#N)CC2)c1 yielded a Drug uptake [1] of 46.02 kBq/ml, a Drug uptake (Hippocampus [2]) of 55.94 kBq/ml and a Drug uptake [3] of 39.28 kBq/ml. It also gave a Drug uptake [4] of 42.88 kBq/ml, a Drug uptake [5] of 37.15 kBq/ml and a Drug uptake [6] of 39.59 kBq/ml. For the same compound, the Drug uptake (Hippocampus [7]) was 41.63 kBq/ml, the Drug uptake [8] was 39.8367 kBq/ml and the Drug uptake [9] was 34.76 kBq/ml. It also gave a Drug uptake [10] of 33.71 kBq/ml, a Drug uptake (Hippocampus [11]) of 39.36 kBq/ml and a Drug uptake (Striatum [12]) of 39.4 kBq/ml. It also gave a Drug uptake [13] of 32.15 kBq/ml, a Drug uptake (Striatum [14]) of 34.7 kBq/ml and a Drug uptake (Hippocampus [15]) of 30.28 kBq/ml. It also gave a Drug uptake (Hippocampus [16]) of 27 kBq/ml, a Drug uptake (Striatum [17]) of 28.08 kBq/ml and a Drug uptake [18] of 22.54 kBq/ml. The Drug uptake [19] was 50.94 kBq/ml, the Drug uptake (Hippocampus [20]) was 19.15 kBq/ml and the Drug uptake [21] was 18.84 kBq/ml. It also gave a Drug uptake (Striatum [22]) of 20.01 kBq/ml, a Drug uptake [23] of 19.46 kBq/ml and a Drug uptake [24] of 17.3 kBq/ml. For the same compound, the Drug uptake [25] was 14.48 kBq/ml, the Drug uptake (Hippocampus [26]) was 16.7 kBq/ml and the Drug uptake [27] was 13.26 kBq/ml. For the same compound, the Drug uptake (Striatum [28]) was 14.6624 kBq/ml, the Drug uptake [29] was 11.95 kBq/ml and the Drug uptake (Striatum [30]) was 12.6 kBq/ml. It also gave a Drug uptake (Striatum [31]) of 11.52 kBq/ml, a Drug uptake [32] of 9.37 kBq/ml and a Drug uptake [33] of 10.89 kBq/ml. For the same compound, the Drug uptake (Hippocampus [34]) was 9.828 kBq/ml, the Drug uptake [35] was 10.6 kBq/ml and the Drug uptake [36] was 9.688 kBq/ml. The Drug uptake [37] was 9.036 kBq/ml, the Drug uptake (Hippocampus [38]) was 7.745 kBq/ml and the Drug uptake [39] was 54.08 kBq/ml. The Drug uptake [40] was 9.959 kBq/ml, the Drug uptake (Hippocampus [41]) was 8.159 kBq/ml and the Drug uptake [42] was 52.04 kBq/ml. For the same compound, the Drug uptake (Hippocampus [43]) was 47.34 kBq/ml and the Drug uptake [44] was 55.05 kBq/ml.
